Env fusion inh = inhibitors of HIV Env-mediated cell fusion | 360,000 tested, 1.1% active | inhibition, % at 12.3 µM | HeLa-JRFL Env/CEM21 cell fusion, luciferase;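 active means mean replicate inhibition score of at least 50 and every replicate individually at or above 50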
V-ATPase pH = regulators of yeast V-ATPase proton transport; S. cerevisiae, pHLuorin cytosolic pH fluorescence; response, % at 10 µM; 350,000 tested, 0.37% active; AID 504577; in the data active means response mostly above about 7.3%, no sharp cut-off; inactive means mostly below about 5.4%; further: actives read high
GalR3 antagonist = blocks the human galanin receptor 3; HEK293 GalR3-CNG cAMP membrane potential fluorescence; galR3 body fused to GalR1 C-terminus; inhibition, % at 3 µM; 360,000 tested, 0.44% active;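 active means inhibition above the screen-wide average plus 3 SD, cut at about 13% in these data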;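 further: forskolin and galanin both at EC90 stimulate the cells; cAMP rise reported by CNG channel membrane potential dye signal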
Target sequence (O60755 1-299 limits assumed): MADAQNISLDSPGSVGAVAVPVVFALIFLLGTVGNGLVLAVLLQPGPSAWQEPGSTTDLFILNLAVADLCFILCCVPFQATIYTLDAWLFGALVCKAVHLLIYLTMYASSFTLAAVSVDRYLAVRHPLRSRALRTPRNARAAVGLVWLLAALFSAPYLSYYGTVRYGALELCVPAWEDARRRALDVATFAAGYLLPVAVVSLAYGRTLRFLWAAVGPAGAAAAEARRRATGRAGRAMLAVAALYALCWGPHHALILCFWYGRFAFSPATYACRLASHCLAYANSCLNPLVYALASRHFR
FXN GAA850 act = increases GAA850 frataxin promoter reporter activity | HEK293 lucGAA850 FXN promoter luciferase reporter, 24 h; percent of 10 µM SAHA response | AID 540364 | activation, % at 6 µM | 360,000 tested, 0.56% active;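 active means activation above the average of all compounds screened plus 3 SD, cutoff fixed separately per campaign, cut at about 7.5% in these data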
NR2E3 ag-1 = NR2E3 (human) agonism; Q9Y5X4; GST-NR2E3/biotin-RetCOR TR-FRET, 1536-well; inhibition of corepressor binding, % at 4.78 µM; 320,000 tested, 0.12% active;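 active means percent inhibition above the cutoff of mean plus 3 SD of all tested compounds, set per screening campaign, cut at about 20% in these data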
Target sequence (Q9Y5X4 whole entry, looked up): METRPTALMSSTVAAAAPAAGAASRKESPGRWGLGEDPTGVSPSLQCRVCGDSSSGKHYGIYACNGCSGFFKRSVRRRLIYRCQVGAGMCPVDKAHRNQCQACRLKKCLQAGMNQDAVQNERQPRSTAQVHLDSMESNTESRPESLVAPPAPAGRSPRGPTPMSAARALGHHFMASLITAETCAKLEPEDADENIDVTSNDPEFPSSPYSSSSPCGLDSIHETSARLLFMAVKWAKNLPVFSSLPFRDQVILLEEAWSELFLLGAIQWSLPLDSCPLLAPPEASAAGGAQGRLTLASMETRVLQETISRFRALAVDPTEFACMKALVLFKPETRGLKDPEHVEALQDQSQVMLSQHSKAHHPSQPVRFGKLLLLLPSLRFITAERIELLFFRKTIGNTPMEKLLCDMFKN
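Test system – NR2E3–RetCOR corepressor complex · Quantity – NR2E3 fusion 1.35 nM · Buffer or medium – Tris pH 7.5 · Incubation – Compound–protein incubation for 5 h at 4 °C · Technique – TR-FRET, Eu(K)-anti-GST donor, streptavidin-D2 acceptor, ex 340, em 617/671 nm · Evaluation – percent inhibition of 671/617 nm emission ratio versus biotin and DMSO controls · Plate – 1536-well format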
NR2E3 ag-2 = human photoreceptor-specific nuclear receptor agonism | inhibition of corepressor binding, % at 3.98 µM | Q9Y5X4 | CHO-S Gal4-NCOR/VP16-NR2E3 two-hybrid, luciferase | 360,000 tested, 0.35% active | AID 602229;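 active means inhibition above the mean of all tested compounds plus 3 SD, cut at about 70% in these data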;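 further: higher means lower luciferase signal from less NR2E3 corepressor binding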
NR2E3 ag confirm = NR2E3 agonism confirmed in two-hybrid assay; 2,300 tested, 51% active; CHO-S mammalian two-hybrid NR2E3-NCOR, luciferase luminescence; shares compounds with NR2E3 ag-2; inhibition, % at 3.98 µM; AID 624378;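 active means average inhibition above a cutoff equal to the mean inhibition of all tested compounds plus one SD, cut at about 70% in these data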
VP16 counter = GAL4-VP16 reporter inhibition in NR2E3 agonist counterscreen. inhibition, % at 3.98 µM. CHO-S GAL4-VP16 luciferase reporter, luminescence. 2,300 tested, 29% active. shares compounds with NR2E3 ag-2;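 active means mean inhibition above a cutoff equal to the average over all tested compounds plus one standard deviation, cut at about 70% in these data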;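 further: luciferase from a UAS reporter driven by GAL4-VP16 transactivation; higher means less reporter light so more repression of VP16 activity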
GalR3 conf = GalR3 (human) antagonism, confirmation; shares compounds with GalR3 antagonist; HEK293 GalR3 CNG cAMP biosensor, membrane potential fluorescence; galR3 fused to GalR1 carboxy tail; challenged with forskolin and galanin at EC90; inhibition, % at 3 µM; 1,600 tested, 59% active; AID 652245;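 active means inhibition above the primary screen's cutoff, the mean inhibition of all screened compounds plus 3 SD, cut at about 13% in these data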
CNG parental = acts as nonspecific agonist in parental HEK-CNG cells | activation, % at 3 µM | 1,600 tested, 10% active | HEK293-CNG parental cells, cAMP membrane potential fluorescence; normalised: DMSO wells 0%, forskolin wells 100% | shares compounds with GalR3 antagonist; in the data active means activation above about 1.3%
Numbers stand for hits; - = inactive; . = not tested or not shown. In the library only some 2.2% were active in any assay of this set; here they are far more common.

SMILES | Env fusion inh | V-ATPase pH | GalR3 antagonist | FXN GAA850 act | NR2E3 ag-1 | NR2E3 ag-2 | GalR3 conf | CNG parental | others
Cn1nc(C(C)(C)C)cc1C(=O)NCc1ccc2c(c1)OCO2 | - | - | 105 | - | - | 105 | 108 | - | NR2E3 ag confirm=95;VP16 counter=79
COc1ccc(COC(=O)C2=C(C)NC(=O)NC2c2cc(Br)c(O)c(OC)c2)cc1 (stereo not given) | - | - | 29.5 | - | - | - | 34.7 | -
CCOc1ccc(OCCSc2nc3ccccc3[nH]2)cc1 | . | - | - | - | - | - | . | .
CC(C)(CNC(=O)/C=C/c1ccc(F)cc1)CNC(=O)/C=C/c1ccc(F)cc1 | . | - | 31 | - | - | - | 15 | -
Cc1sc2ncnc(NCC3COc4ccccc4O3)c2c1C (stereo not given) | - | - | 100 | - | - | 92 | 105 | - | NR2E3 ag confirm=97;VP16 counter=89
Fc1ccc(NC(=S)NNc2ncc(C(F)(F)F)cc2Cl)c(F)c1 | 70 | - | 92 | - | - | 80 | 97 | - | NR2E3 ag confirm=-;VP16 counter=-
COc1ccc(NC(=O)N(C)C[C@H]2Oc3ccc(NS(=O)(=O)c4cccs4)cc3CC(=O)N([C@@H](C)CO)C[C@@H]2C)cc1 | - | . | . | . | . | . | . | .
CCN(CC)S(=O)(=O)c1ccc(Oc2ccccc2)c(N)c1 | - | - | - | - | - | - | . | .
C[C@H](O)C#Cc1cnc2c(c1)C(=O)N([C@H](C)CO)C[C@H](C)[C@@H](CN(C)CC1CCOCC1)O2 | - | . | . | . | . | . | . | .
Cc1nn(C)c(C(=O)NCc2ccc(Cl)cc2)c1Cl | - | - | 82 | - | - | - | 100 | - | NR2E3 ag confirm=89;VP16 counter=75
CCC(=O)Nc1cc2nn(-c3ccc(C)cc3)nc2cc1C | - | - | - | - | - | - | . | . | NR2E3 ag confirm=-;VP16 counter=-
CCC1(CC)NC(=O)N(CC(=O)OC(C)C(=O)Nc2ccc(Cl)cn2)C1=O (stereo not given) | - | - | - | - | - | - | . | .
CC(C)CCn1c(N2CCc3ccccc3C2)nc2c1c(=O)[nH]c(=O)n2C | - | - | 14.9 | - | - | - | - | -
Cc1ccc(S(=O)(=O)Nc2ccc3c(c2)C(=O)N([C@@H](C)CO)C[C@@H](C)[C@@H](CN(C)Cc2ccccc2)O3)cc1 | - | . | . | . | . | . | . | .
c1csc(CNc2ccc3c(c2)OCCO3)c1 | - | - | - | - | - | - | . | . | NR2E3 ag confirm=-;VP16 counter=-
COc1ccccc1N1C(=O)S/C(=C\c2cc(C)n(C)c2C)C1=O | - | . | 19 | - | - | - | - | -
C[C@@H]1CN([C@H](C)CO)C(=O)Cc2cc(NC(=O)Nc3ccc4c(c3)OCO4)ccc2O[C@H]1CN(C)Cc1ccc(Oc2ccccc2)cc1 | - | . | . | . | . | . | . | .
COc1cc2c(cc1OC)-c1cc(Nc3ccccc3C)nc(=O)n1CC2 | - | - | 46 | - | - | - | 53 | -
C[C@@H]1CN([C@@H](C)CO)S(=O)(=O)c2ccc(C#Cc3ccncc3)cc2O[C@H]1CN(C)C(=O)C1CCOCC1 | - | . | . | . | . | . | . | .
Cc1nc(C)n(CC(=O)N2CCCC(C(=O)c3cccc4ccccc34)C2)n1 (stereo not given) | - | - | 13 | - | - | - | - | -
CCn1nc(C)c(CNC(=O)c2ccc(OC3CCN(Cc4ccccn4)CC3)cc2)c1C | - | - | 97 | - | . | 79 | 103 | - | NR2E3 ag confirm=-;VP16 counter=-
CCN(C[C@H]1N[C@@](C)(C(=O)OC)[C@H]2C(=O)N(Cc3ccccc3)C(=O)[C@@H]12)C(=O)c1ccc(F)cc1 | - | - | - | - | . | - | . | .
C/C=C/c1ccc2c(c1)O[C@H](CN(C)C(=O)c1cnccn1)[C@H](C)CN([C@H](C)CO)S2(=O)=O | - | . | . | . | . | . | . | .
CC1CCCCN1S(=O)(=O)c1ccc(N(C(=O)c2cnccn2)C(C(=O)NC2CCCC2)c2cccs2)cc1 (stereo not given) | - | - | - | - | - | - | . | .
COc1ccc(N(C(=O)c2snc(C(N)=O)c2N)C(C(=O)NC2CCCC2)c2ccco2)cc1 (stereo not given) | - | - | 18 | - | - | - | - | -
SMILES | Env fusion inh | V-ATPase pH | GalR3 antagonist | FXN GAA850 act | NR2E3 ag-1 | NR2E3 ag-2 | GalR3 conf | CNG parental | others
O=C(O)CC12CC3CC(C1)CC(n1ncc(NCc4ccco4)c(Cl)c1=O)(C3)C2 | - | - | 15.5 | - | - | - | - | -
CCCOc1ccc(CSc2nc3ccccc3[nH]2)cc1 | - | - | 86 | - | - | 74 | 108 | - | NR2E3 ag confirm=74;VP16 counter=-
O=C1CCC(C(=O)OCC(=O)c2ccccc2)N1 (stereo not given) | - | - | - | - | - | - | . | .
O=C(CSc1nnc(-c2cccnc2)s1)Nc1ccnc2ccccc12 | 55.4 | - | 90.5 | - | - | - | 118.7 | -
Cc1cc(NC(=O)CSc2nnc(-c3ccco3)o2)no1 | . | - | . | - | - | - | - | -
CCNC(=O)C[C@H]1CC[C@@H]2[C@H](COC[C@H](O)CN2Cc2ccncc2)O1 | - | . | . | . | . | . | . | .
C[C@H]1CN([C@@H](C)CO)C(=O)c2cc(NC(=O)Nc3ccccc3)ccc2O[C@@H]1CN(C)S(=O)(=O)c1ccc(F)cc1 | - | . | . | . | . | . | . | .
Cc1cc(F)ccc1N1CCC(N2CCN(C(C)C)C(CCO)C2)CC1 (stereo not given) | - | - | 18 | - | - | - | - | -
C=CCc1cccc(CNc2cnc3ccccc3c2)c1O | - | - | 60 | - | - | - | 90 | -
CS(=O)(=O)c1ccc2nc(NC(=O)c3ccco3)sc2c1 | - | - | - | - | - | - | . | .
COc1ccc(OC)c(CCNC(=O)Cn2nc(C)c3c(C)n(-c4ccc(C)cc4)nc3c2=O)c1 | - | - | 33 | - | - | 74 | 98 | - | NR2E3 ag confirm=-;VP16 counter=-
COc1cc(CCCN2C(N)=NC[C@@H]2c2ccccc2)cc(OC)c1OC | - | - | . | - | - | - | - | -
O=C(c1ccc(Br)o1)N1CCN(C23CC4CC(CC(C4)C2)C3)CC1 | - | - | - | - | - | - | . | .
Cc1ccc(/C=C/C(=O)O)cc1S(=O)(=O)N1CCc2ccccc2C1 | - | - | 15 | - | - | - | - | -
OC1(c2ccc(OC(F)F)cc2)CSC(=Nc2cccnc2)N1C1CC1 (stereo not given) | 75 | - | 98 | - | - | - | - | - | NR2E3 ag confirm=-;VP16 counter=-

High-throughput results (PubChem)
